Source: PubChem BioAssay
Results filed as inconclusive are left out.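 The calls were made as follows, unless noted: active = viability at or below 27.92% in each of two runs, the all-compound median minus 4 SD; inconclusive = no clear call, values can overlap the other calls; inactive = the rest.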

Assays:
[1] = S. cerevisiae growth inhibition in permissive medium (OD615), pilot counter-assay for S. cerevisiae lifespan shortening project, permissive growth control (AID 705;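 active = growth inhibition above 25% in both replicates, a cutoff set 3 SD above the mean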); details: OD615, 24 h, at 10 µM, hits give high values
Procedure, shortened: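 Material: engineered DeaD yeast; Compound: one dose 10 µM, DMSO 0.25% final; Detection: absorbance (optical density) at 615 nm; Buffer or medium: permissive raffinose/galactose medium; Timing: 24 h exposure, 30 °C.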

[2] = S. cerevisiae growth inhibition in restrictive medium, OD615, pilot screen, restrictive growth control, yeast lifespan reduction project (AID 706;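 active = growth inhibition above a set limit, 3 SD over mean compound inhibition, in both replicates, cut at about 43% in these data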;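 also: modified DeaD lifespan yeast strain shifted to restrictive glucose medium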); details: OD615, 48 h, at 10 µM, hits give high values
Procedure, shortened: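 Buffer or medium: restrictive glucose medium (CSMM-D); test system: modified S. cerevisiae; doses: single dose of 10 µM compound final, 0.25% DMSO; schedule: 48 h compound exposure at 30 °C; detection: absorbance (optical density) measured at 615 nm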

[3] = doxorubicin toxicity protection in MRP-1 cells – H69AR cells, CellTiter-Glo, duplicate, MRP-1 activator project, pilot screen (AID 807;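 active = viability increase at or above a cutoff of the median across tested compounds plus 3 SD, cut at about 8.5% in these data, passing the limit was not always enough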;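 also: compound pretreatment 18-22 h then 72 h combined with doxorubicin; 0% = doxorubicin alone and 100% = vehicle without doxorubicin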); details: H69AR viability with doxorubicin, CellTiter-Glo luminescence; at 10 µM; hits give high values
[4] = viability of HCT116 without oncogenic beta-catenin – human colon tumor cells, pilot screen (AID 823;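 active = cell viability at or below a set limit in both duplicate runs, the limit being the all-compound median minus 4 SD, cut at about 23% in these data, passing the limit was not always enough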;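 also: 0% = wells killed by 20 µM Hyamine and 100% = untreated DMSO cell wells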); details: HCT116 beta-catenin knockout viability, CellTiter-Glo, 60 h; at 10 µM; hits give low values
[5] = viability of PTEN-null HCT116 cells – cell-based, HCT116 clonal line, CellTiter-Glo, pilot screen (AID 824); details: HCT116 PTEN-deleted viability, 60 h, at 10 µM, hits give low values;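 also: 0% = 20 µM Hyamine control and 100% = vehicle cell control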
[6] = RAM pathway blockade in budding yeast – dse1pr::URA3 reporter, 5-FOA selection, pilot screen (AID 869;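 active = inhibition over a set limit, the all-compound mean plus 3 SD, in both replicate runs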;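 also: 0% = DMSO wells with no growth and 100% = 10 µM 1-NA-PP1 with full growth; RAM network block rescues cells from 5-FOA so hits raise OD615 growth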); details: S. cerevisiae dse1pr::URA3 5-FOA growth, OD615, 2 d; at 10 µM; hits give high values; strain carries analog-sensitive mutant Cbk1 kinase
[7] = RAM signaling pathway blockade in yeast – S. cerevisiae, Pdr1DBD-CYC8 efflux-inhibited sensitized strain, primary screen (AID 1298;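 active = RAM network inhibition above 8.4% in each of two replicates, 3 SD over the compound average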;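 also: 0% = DMSO untreated cells without growth and 100% = 10 µM 1-NA-PP1 full growth; higher means more yeast growth rescued from 5-FOA killing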); details: S. cerevisiae cbk1-as DSE1-URA3 strain, 5-FOA growth OD615, 2 d; at 50 µM; hits give high values

COc1ccccc1Nc1nc(N)nc(CN2CCOCC2)n1
inactive: growth inhibition [1] -12.9% | growth inhibition [2] -6.13% | viability increase [3] -0.98% | viability [4] 108% | viability [5] 101% | inhibition [6] 0.845% | RAM network inhibition [7] 3.74%

Cc1ccc2nc(NC(=O)C3CCN(S(=O)(=O)c4ccc5c(c4)oc(=O)n5C)CC3)sc2c1
inactive: growth inhibition [1] -5.8% | growth inhibition [2] -24.5% | viability increase [3] 1.75% | viability [4] 82.2% | viability [5] 88.9% | inhibition [6] 1.54% | RAM network inhibition [7] 9.3%

CCOc1cccc(=O)c2c(C)n(CC3CCCO3)c(C)c12 (centres undefined)
inactive: growth inhibition [1] -3.19% | growth inhibition [2] -1.17% | viability increase [3] -2.8% | viability [4] 92.5% | viability [5] 90.4% | inhibition [6] 0.73% | RAM network inhibition [7] -1.39%

NC(=O)c1cc(S(=O)(=O)Nc2cccc(F)c2)co1
inactive: growth inhibition [1] -17.4% | growth inhibition [2] -9.41% | viability increase [3] -0.8% | viability [4] 103% | viability [5] 103% | inhibition [6] 1.69% | RAM network inhibition [7] 2.85%

CCOc1ccc2nc(NC(=O)COC)sc2c1
inactive: growth inhibition [1] -7.05% | growth inhibition [2] -13.8% | viability increase [3] 0.64% | viability [4] 102% | viability [5] 102% | inhibition [6] 1.05% | RAM network inhibition [7] 1.66%

COC(=O)C(C(=O)OC)=C(/C=C/N(C)C)N(C)C
inactive: growth inhibition [1] -16.7% | growth inhibition [2] -1.41% | viability increase [3] -0.39% | viability [4] 99.2% | viability [5] 101% | inhibition [6] 1.26% | RAM network inhibition [7] 2.7%

COC(=O)c1ccsc1NC(=O)c1ccc2c(c1)OCCO2
inactive: growth inhibition [1] 2.02% | growth inhibition [2] -2.86% | viability increase [3] -4.78% | viability [4] 81% | viability [5] 68.1% | inhibition [6] 1.8% | RAM network inhibition [7] 2.08%

CCc1ccc(Cn2nnc(C(=O)Nc3cccc(C)c3)c2N)cc1
inactive: growth inhibition [1] -7.21% | growth inhibition [2] -2.92% | viability increase [3] -0.67% | viability [4] 102% | viability [5] 95.9% | inhibition [6] 3.39% | RAM network inhibition [7] 8.18%

CCc1ccc(C2CC(c3ccc(Cl)cc3)n3nc(N)nc3N2)cc1 (centres undefined)
inactive: growth inhibition [1] 3.64% | growth inhibition [2] 17.7% | viability increase [3] 1.85% | viability [4] 101% | viability [5] 90.4% | inhibition [6] 1.53% | RAM network inhibition [7] 2.02%

COC(=O)c1cc(OC)c(OC)cc1-n1cnc2cc(OC)c(OC)cc2c1=O
inactive: growth inhibition [1] -8.81% | growth inhibition [2] -0.615% | viability increase [3] -0.58% | viability [4] 97.4% | viability [5] 105% | inhibition [6] 0.665% | RAM network inhibition [7] 0.92%

Cn1nc(-c2ccc(Cl)cc2)c2cc(C(=O)N3CCN(c4ccccn4)CC3)sc21
inactive: growth inhibition [1] -0.13% | growth inhibition [2] 28.7% | viability increase [3] -5.31% | viability [4] 37% | viability [5] 35.1% | inhibition [6] -0.47% | RAM network inhibition [7] 4.7%

COc1ccc(-c2cc(C(F)F)n3ncc(C(=O)NCCCN4CCCC4=O)c3n2)cc1
inactive: growth inhibition [1] -3.45% | growth inhibition [2] -7.12% | viability increase [3] -4.32% | viability [4] 78.5% | viability [5] 73.5% | inhibition [6] -0.515% | RAM network inhibition [7] 3.32%

CC(C)(C)n1nc2c(c1NC(=O)Cc1cccs1)CSC2
inactive: growth inhibition [1] -8.2% | growth inhibition [2] 12.2% | viability increase [3] -1.56% | viability [4] 93.8% | viability [5] 92.4% | inhibition [6] 0.95% | RAM network inhibition [7] 0.94%

CC(CNC(=O)c1ccc(Br)o1)NC(=O)c1ccc(Br)o1 (centres undefined)
inactive: growth inhibition [1] -0.8% | growth inhibition [2] 2.43% | viability increase [3] -0.71% | viability [4] 99% | viability [5] 97.8% | inhibition [6] 1.46% | RAM network inhibition [7] 1.17%

CC(C)(C)C1(C)OC(C(N)=O)C(C(N)=O)O1 (centres undefined)
inactive: growth inhibition [1] -7.22% | growth inhibition [2] -1.06% | viability increase [3] 0.03% | viability [4] 98.2% | viability [5] 95.7% | inhibition [6] 0.785% | RAM network inhibition [7] 1.14%

CSc1ccccc1NC(=O)c1cnc2scc(C)n2c1=O
inactive: growth inhibition [1] -16.8% | growth inhibition [2] 3.44% | viability increase [3] -2.05% | viability [4] 87.1% | viability [5] 88.1% | inhibition [6] 0.665% | RAM network inhibition [7] 3.71%

O=C(Cc1cc(=O)[nH]c(=O)[nH]1)NCCN1CCOCC1
inactive: growth inhibition [1] 4.2% | growth inhibition [2] 10.4% | viability increase [3] 1.08% | viability [4] 102% | viability [5] 98.6% | inhibition [6] 0.35% | RAM network inhibition [7] 5.04%
